# From PubChem BioAssay
# RGS4 inh – inhibitors of human RGS4. HEK293 M3R/RGS4 inducible, Fluo-4 calcium flux; active compounds read high; triggered by carbachol at its EC20. B-score at 10 µM. 0.45% of 310,000 active. AID 463165;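 active means B-score, a plate-corrected calcium signal, over three deviations above library mean, with baseline fluorescence within five deviations of library mean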;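 further: RGS4 expression induced by doxycycline in cells with stable M3 receptor; B-score is computed from the integrated fluorescence ratio over baseline after carbachol; higher B-score means a larger calcium signal and so more RGS4 inhibition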
# Target sequence (P49798 whole entry, looked up): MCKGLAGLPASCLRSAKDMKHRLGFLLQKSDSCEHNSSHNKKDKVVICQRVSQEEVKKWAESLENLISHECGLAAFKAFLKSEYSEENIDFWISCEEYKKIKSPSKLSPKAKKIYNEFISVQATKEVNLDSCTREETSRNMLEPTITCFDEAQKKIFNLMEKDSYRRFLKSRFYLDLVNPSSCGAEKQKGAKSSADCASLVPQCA
# RGS4 pot – RGS4 potentiation or activation; HEK293 M3R/inducible RGS4, carbachol calcium flux Fluo4; active compounds read low; B-score at 10 µM; 0.92% of 310,000 active;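 active means B-score of the integrated calcium signal more than 4 SD below the library mean, with starting fluorescence not abnormally high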;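 further: negative B-score means reduced calcium response which marks RGS4 activation or potentiation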
#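 Assay system: HEK293 FlpIn-TREx cells, stable M3R, doxycycline-inducible RGS4 / Probe or stimulus: carbachol, ECmax concentration / Times: overnight RGS4 induction, 30 min dye load 37 °C, 20 min compound RT / Signal: kinetic calcium fluorescence imaging with Fluo4-AM dye, 2 µM / Measure: Agonist-evoked peak-minus-minimum fluorescence over baseline, integrated ratio, B score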
# MrgX1 PAM – human MrgX1 positive allosteric modulation, primary screen; Q96LB2; MrgX1-HEK293, Fluo-4 calcium flux, FDSS; active compounds read high; B-score at 10 µM; 0.63% of 310,000 active; AID 588675;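 active means plate-corrected calcium response at least 3 library SD above typical, normal starting fluorescence, not activating the receptor alone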;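 further: compound read alongside a low EC10 to EC30 dose of BAM8-22 agonist; peak minus trough fluorescence over baseline measured at the second addition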
# Target sequence (Q96LB2 whole entry, looked up): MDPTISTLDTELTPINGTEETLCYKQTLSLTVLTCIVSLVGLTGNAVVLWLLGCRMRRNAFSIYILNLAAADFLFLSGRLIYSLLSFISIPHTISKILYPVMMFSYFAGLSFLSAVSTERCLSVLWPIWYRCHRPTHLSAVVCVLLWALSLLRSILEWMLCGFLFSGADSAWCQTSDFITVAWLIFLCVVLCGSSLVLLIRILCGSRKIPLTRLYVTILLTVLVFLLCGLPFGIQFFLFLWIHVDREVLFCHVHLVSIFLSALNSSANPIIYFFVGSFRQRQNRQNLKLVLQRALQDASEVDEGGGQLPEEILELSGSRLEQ
# MrgX1 ag – activates human MrgX1 receptor signaling; B-score at 10 µM; 0.44% of 310,000 active; Q96LB2; MrgX1-HEK293 cells, Fluo-4 calcium fluorescence, agonist mode; active compounds read high; AID 588627;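 active means calcium response B-score plate-corrected fluorescence ratio at least 3 library SD, with starting fluorescence B-score inside 5 SD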
#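 Material: MrgX1-expressing HEK293 cells; input: 15,000 cells per well; doses: test compound given as first of three sequential additions; schedule: overnight plating before 1 h dye loading; technique: Fluo-4 NW calcium-flux fluorescence, kinetic read; evaluation: baseline-normalised fluorescence change ratio, B-scored; control set: plate-wise positive and negative controls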
# MrgX1 antagonist – antagonists of human MrgX1 receptor; Q96LB2; MRGX1-HEK293 calcium flux, Fluo-4, BAM8-22 antagonism; active compounds read low; B-score at 10 µM; 1.3% of 310,000 active; AID 588676;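 active means calcium-response B-score plate-corrected more than 3 library SD below zero, starting fluorescence within 5 deviations, no agonist response on first addition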;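 further: peak minus trough fluorescence over baseline after final BAM8-22 challenge near maximal dose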
# RGS4 inh valid – RGS4 inhibitor validation; shares compounds with RGS4 inh; HEK293 M3R/RGS4, carbachol calcium Fluo-4 fluorescence; carbachol added at its EC20; 0 = buffer wells, 100 = carbachol control; calcium response, % at 10 µM; 65% of 1,700 active; AID 492999;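 active means duplicate-averaged calcium response above the buffer-only control mean plus 5 SD of those controls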;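 further: integrated fluorescence ratio F max minus min over baseline F0; higher response in RGS4-induced cells means RGS4 inhibition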
# RGS4 uninduced – counter-screen for RGS4 inhibitors: effect in non-induced cells. activity (percent), % at 10 µM. HEK293 M3R non-induced, carbachol calcium Fluo-4; submaximal (EC20) carbachol stimulus; buffer wells 0%, carbachol control wells 100%. AID 493000. 20% of 1,900 active. shares compounds with RGS4 inh; call rule not given here;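 further: RGS4 induction absent so cells express M3R without RGS4; higher means more calcium signal and flags a non-specific hit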
# RGS4 inh ctr2 – second RGS4 inhibitor counter-screen in uninduced cells lacking carbachol; calcium response (agonist-mode artifact), % at 10 µM; 22% of 1,900 active; AID 493001; HEK293 M3R/RGS4 non-induced, Fluo-4 calcium, no carbachol; normalised: buffer wells 0%, carbachol wells 100%; shares compounds with RGS4 inh;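 active means duplicate-averaged calcium rise in uninduced cells above buffer wells' mean plus 5 SD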
# A number is an active result; – = inactive; · = no result given. Compounds with a hit are over-represented: about 3.5% of the library has one in this group of screens.
SMILES,RGS4 inh,RGS4 pot,MrgX1 PAM,MrgX1 ag,MrgX1 antagonist,RGS4 inh valid,RGS4 uninduced,RGS4 inh ctr2
COC(=O)c1ccc(OC)c(OC)c1Cl,5.81,–,–,–,–,5.5%,–,–
COc1ccccc1CNC(=O)COC(=O)c1c(C)nn(-c2ccccc2)c1Cl,17.8,–,–,–,–,–,–,–
COc1ccc(N(C(=O)c2ccccc2)S(=O)(=O)c2cccs2)cc1,–,–,–,–,–,·,·,·
COc1ccccc1C(=O)N1CCNC(=O)C1CC(=O)Nc1cccc(C)c1 (configuration not stated),5.1,–,–,–,–,–,–,–
CC(C)C(c1nnnn1Cc1cccs1)N1CCN(C(=O)c2ccco2)CC1 (configuration not stated),–,–,–,–,–,·,·,·
COCCNC(=S)N(CCO)Cc1cc2cc3c(cc2[nH]c1=O)OCO3,–,–,–,–,–,–,–,–
O=c1oc2ccccc2cc1-c1cn2cccnc2n1,–,–,–,–,–,·,·,·
O=C(NC1CCN(C(=S)Nc2ccc(F)cc2)CC1)c1ccco1,–,–,–,–,–,·,·,·
CCOC(=O)CSC1=NC(=O)/C(=C/c2ccc(OC)cc2)S1,4.8,–,–,–,–,34%,–,85%
Cc1cc(C)c(S(=O)(=O)Nc2cccc(S(=O)(=O)NC3=NCCC3)c2)c(C)c1,4.85,–,–,–,–,–,–,–
CC(C)(Oc1ccc(Cl)cc1)C(=O)N/N=C/c1cn[nH]c1-c1ccccc1,5,–,–,–,–,26.0%,–,–
CC(C)[C@H](NC(=O)c1ccco1)C(=O)Nc1ccc(OC(F)F)cc1,–,–,–,–,–,·,·,·
CN1CCN(c2nc(-c3ccc(Cl)s3)cs2)CC1,–,–,–,–,–,·,·,·
N#CC1=C2N=C(N)c3ccccc3N2C2=C(C(=O)CCC2)C1c1cccc(Cl)c1 (configuration not stated),–,–,–,–,–,·,38.0%,28.0%
Cc1ccc(/C=N/N2CCN(Cc3ccc(C)cc3)CC2)cc1,–,–,–,–,–,–,–,–
O=C(CSc1nc2ccccc2[nH]1)Nc1nc(-c2cccc(Br)c2)cs1,7.7,–,–,–,–,16%,–,–
Cc1ccc(-n2ccc(=O)c(C(=O)Nc3ccc(S(=O)(=O)Nc4onc(C)c4C)cc3)n2)cc1,–,–,–,–,–,·,–,–
CCN1C(=O)[C@H]2[C@@H](c3ccc(C)cc3)N3C(=O)N(c4cccc(Cl)c4)C(=O)[C@@]3(Cc3ccc(Cl)cc3)[C@H]2C1=O,·,·,–,–,–,·,·,·
COc1ccc(CNC(=O)c2coc(=O)c3ccccc23)c(OC)c1,–,–,–,–,–,·,·,·
COc1ccc(C(=O)/C=C/c2ccc(O)cc2)c(O)c1CC=C(C)C,6.36,–,–,–,–,19.0%,–,–
CCOC(=O)Cc1csc(SCC(=O)NC2CCCC(C)C2C)n1 (configuration not stated),–,–,–,–,–,·,·,·
Cc1cccc2c1NC(=O)C2(c1ccc(O)cc1)c1ccc(O)cc1,8.57,–,–,–,–,10.0%,–,–
O=C(NCc1cccc(Cl)c1)c1ccc(S(=O)(=O)Nc2cccc(C(F)(F)F)c2)cc1,–,–,–,–,–,–,–,–
O=c1[nH][nH]c(-c2ccccc2O)c1C(C[N+](=O)[O-])c1ccc(Br)cc1 (configuration not stated),15,–,–,–,–,32%,36%,20%
O=Nc1c(O)n(Cc2ccc(Cl)c(Cl)c2)c2ccccc12,14.7,–,–,–,–,15.5%,39.0%,–
SMILES,RGS4 inh,RGS4 pot,MrgX1 PAM,MrgX1 ag,MrgX1 antagonist,RGS4 inh valid,RGS4 uninduced,RGS4 inh ctr2
COCCNC(=S)N(CCCO)Cc1cc2cc3c(cc2[nH]c1=O)OCCO3,–,–,–,–,–,–,–,–
Cc1nc2nc(SCC(=O)NCCN3CCOCC3)nn2c(C)c1Cc1ccccc1,–,–,–,–,–,·,·,·
COc1ccc(/C=C2/S/C(=N/S(=O)(=O)Cc3ccccc3)NC2=O)cc1OC,7.78,–,–,–,–,19.5%,48.0%,–
COc1ccc(C(=O)CCN2CCCCCC2)cc1,10.9,–,–,38.8,–,–,–,28.5%
O=C1/C(=C\c2ccccn2)SC(=S)N1Nc1ncc(C(F)(F)F)cc1Cl,–,–,–,–,–,·,·,·
CCCN1CCN(C(=O)CS(=O)(=O)Cc2nc(-c3cccc(OC)c3)oc2C)CC1,–,–,–,–,–,·,·,·
O=S1(=O)N=C(N(CCO)/N=C/c2ccc(Cl)cc2)c2ccccc21,–,–,–,–,–,·,·,·
O=C(O)Cn1cnc2c(oc3ccccc32)c1=O,–,–,–,–,–,·,·,·
COc1cccc(C2=NOC(C(=O)Nc3ccc4c(c3)OCO4)C2)c1OC (configuration not stated),–,–,–,–,–,·,·,·
CCOc1cc(/C=N/NC(=O)c2ccc(CN3CCOCC3)cc2)ccc1OC,–,–,–,–,–,·,·,·
O=C(NC1CCCC1)c1ccc2c(c1)N(Cc1ccc(F)cc1)CCS2,–,–,–,–,–,·,·,·
CC(=O)NS(=O)(=O)c1ccc(NC(=O)CC23CC4CC(CC(Br)(C4)C2)C3)cc1,–,–,–,–,–,·,·,·
COC(=O)/C(=C/c1c[nH]c2ccccc12)[N+](=O)[O-],21,–,–,34,–,18%,35%,20%
N#CCCN(C(=O)COC(=O)Cc1c[nH]c2ccccc12)c1ccccc1,–,–,–,–,–,·,·,·
CC(C)(C)c1cc(-n2ccnc2)n2ncc(-c3ccc(Cl)cc3)c2n1,4.7,–,–,–,–,14.5%,–,–
Cc1ccc(-c2ccc(C(=O)NCc3ccc(Cl)cc3)o2)c2ccccc12,4.78,–,–,–,–,–,–,15.5%
O=C(NCC(c1ccco1)N1CCc2ccccc21)C(=O)Nc1ccc(F)cc1F (configuration not stated),–,–,–,–,–,·,·,·
